# From ChEMBL document CHEMBL1137500, “Inhibitors of type III secretion in Yersinia: design, synthesis and multivariate QSAR of 2-arylsulfonylamino-benzanilides” (Bioorg Med Chem, 2007)
# Calls of active or inactive are those of the source. The rule behind the calls is not given here.
# Target: Tyrosine-protein phosphatase YopH (Yersinia pseudotuberculosis serotype I (strain IP32953)) (UniProt P08538)
# Experiment: Inhibition of Yersinia pseudotuberculosis YP3-pIB102 YopH at 100 uM
# Outline: (§1)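 Strain YPIII-pIB102 grown overnight at 26 °C in BHI with 25 µg/ml chloramphenicol. Diluted to OD600 0.08 in calcium-depleted BHI (5 mM EGTA, 20 mM MgCl2), with compound at 100, 50, 20 or 10 µM, and shaken 2 h at 37 °C. Culture aliquot added to 25 mM p-nitrophenyl phosphate, 40 mM MES pH 5.0 and 1.6 mM DTT for 15 min at 37 °C. Stopped with NaOH and read at A405. Triplicates; result is % inhibition of secreted YopH activity.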
# Chain of Tyrosine-protein phosphatase YopH (Yersinia pseudotuberculosis serotype I (strain IP32953)) (P08538 whole entry): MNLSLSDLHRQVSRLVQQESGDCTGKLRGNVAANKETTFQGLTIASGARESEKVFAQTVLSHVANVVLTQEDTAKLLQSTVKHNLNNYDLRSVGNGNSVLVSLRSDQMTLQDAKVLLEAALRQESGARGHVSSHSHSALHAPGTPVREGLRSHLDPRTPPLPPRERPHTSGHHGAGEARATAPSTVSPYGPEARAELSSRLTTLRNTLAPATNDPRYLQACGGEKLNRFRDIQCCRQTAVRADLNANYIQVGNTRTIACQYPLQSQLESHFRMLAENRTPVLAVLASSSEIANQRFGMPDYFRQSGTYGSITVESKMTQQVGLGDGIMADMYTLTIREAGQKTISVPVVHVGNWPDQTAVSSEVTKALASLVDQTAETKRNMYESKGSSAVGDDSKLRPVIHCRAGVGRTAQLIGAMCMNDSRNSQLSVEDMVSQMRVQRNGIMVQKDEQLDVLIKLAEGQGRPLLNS
row,Structure (SMILES),inhibition
1,O=C(Nc1ccc(Cl)c(Cl)c1)c1cc(F)c(F)cc1NS(=O)(=O)c1cccc([N+](=O)[O-])c1,81%

# Test system: Yersinia pseudotuberculosis
# Experiment: Effect on T3S in Yersinia pseudotuberculosis 3 pIB29 assessed as inhibition of light emission at 100 uM by luciferase reporter gene assay
# Outline: (§2)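 Strain YPIII-pIB29 (yopE-luxAB transcriptional fusion, lacking YopH), grown overnight at ambient temperature in BHI with 5 mM EGTA and 20 mM MgCl2 to deplete calcium, then adjusted to OD600 0.15-0.25. Compounds in DMSO (≤1% final) at 100, 50, 20 or 10 µM final, in triplicate. Plates shaken 1 h at ambient temperature, then 2 h at 37 °C. Decanal added within 30 min and luminescence read at once. Result is % inhibition of light versus control.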
row,Structure (SMILES),inhibition
1,O=C(Nc1ccc(Cl)c(Cl)c1)c1cc(F)c(F)cc1NS(=O)(=O)c1cccc2nsnc12,80%
2,CN(C)c1ccc(NC(=O)c2cc(Cl)ccc2NS(=O)(=O)c2ccccc2)cc1,1%
3,CN(C)c1ccc(NC(=O)c2cc(Cl)ccc2NS(=O)(=O)c2cccc([N+](=O)[O-])c2)cc1,7%
4,O=C(Nc1ccc(Cl)cc1)c1ccccc1NS(=O)(=O)c1cccc2nsnc12,18%
5,O=C(Nc1ccc(F)c(F)c1)c1ccc(Cl)cc1NS(=O)(=O)c1cc(Cl)cc(Cl)c1O,87%
6,CC(=O)c1ccc(S(=O)(=O)Nc2cc(Cl)ccc2C(=O)Nc2ccc(F)c(Cl)c2)cc1,72%
7,O=C(Nc1ccc(Cl)c(Cl)c1)c1cc(F)c(F)cc1NS(=O)(=O)c1cccc([N+](=O)[O-])c1,90%

# Target: Tyrosine-protein phosphatase YopH (Yersinia pseudotuberculosis serotype I (strain IP32953)) (UniProt P08538)
# Experiment: Inhibition of Yersinia pseudotuberculosis YP3-pIB102 YopH at 50 uM
# Outline: as §1
row,Structure (SMILES),inhibition
1,O=C(Nc1ccc(Cl)c(Cl)c1)c1cc(F)c(F)cc1NS(=O)(=O)c1cccc([N+](=O)[O-])c1,74%

# Target: Tyrosine-protein phosphatase YopH (Yersinia pseudotuberculosis serotype I (strain IP32953)) (UniProt P08538)
# Experiment: Inhibition of Yersinia pseudotuberculosis YP3-pIB102 YopH at 10 uM
# Outline: as §1
row,Structure (SMILES),inhibition
1,O=C(Nc1ccc(Cl)c(Cl)c1)c1cc(F)c(F)cc1NS(=O)(=O)c1cccc([N+](=O)[O-])c1,26%

# Test system: Yersinia pseudotuberculosis
# Experiment: Growth inhibition of Yersinia pseudotuberculosis
# Assay type: functional, organism-based
# Outline: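 Wild-type YPIII-pIB102 diluted to OD600 0.05-0.1 in BHI with 2.5 mM CaCl2. Grown at 37 °C with shaking, with compound at 10, 20, 50 or 100 µM. Absorbance read at 600 nm periodically, or at 595 nm hourly, over six hours and compared with the control growth curve.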
row,Structure (SMILES),Activity
1,O=C(Nc1ccc(Cl)c(Cl)c1)c1cc(F)c(F)cc1NS(=O)(=O)c1cccc2nsnc12,inactive
2,CN(C)c1ccc(NC(=O)c2cc(Cl)ccc2NS(=O)(=O)c2ccccc2)cc1,inactive
3,CN(C)c1ccc(NC(=O)c2cc(Cl)ccc2NS(=O)(=O)c2cccc([N+](=O)[O-])c2)cc1,inactive
4,O=C(Nc1ccc(Cl)cc1)c1ccccc1NS(=O)(=O)c1cccc2nsnc12,inactive
5,O=C(Nc1ccc(F)c(F)c1)c1ccc(Cl)cc1NS(=O)(=O)c1cc(Cl)cc(Cl)c1O,inactive
6,CC(=O)c1ccc(S(=O)(=O)Nc2cc(Cl)ccc2C(=O)Nc2ccc(F)c(Cl)c2)cc1,inactive
7,O=C(Nc1ccc(Cl)c(Cl)c1)c1cc(F)c(F)cc1NS(=O)(=O)c1cccc([N+](=O)[O-])c1,inactive

# Test system: Yersinia pseudotuberculosis
# Experiment: Effect on T3S in Yersinia pseudotuberculosis 3 pIB29 assessed as inhibition of light emission at 20 uM by luciferase reporter gene assay
# Outline: as §2
row,Structure (SMILES),inhibition
1,O=C(Nc1ccc(Cl)c(Cl)c1)c1cc(F)c(F)cc1NS(=O)(=O)c1cccc2nsnc12,39%
2,CN(C)c1ccc(NC(=O)c2cc(Cl)ccc2NS(=O)(=O)c2ccccc2)cc1,1%
3,CN(C)c1ccc(NC(=O)c2cc(Cl)ccc2NS(=O)(=O)c2cccc([N+](=O)[O-])c2)cc1,4%
4,O=C(Nc1ccc(Cl)cc1)c1ccccc1NS(=O)(=O)c1cccc2nsnc12,5%
5,O=C(Nc1ccc(F)c(F)c1)c1ccc(Cl)cc1NS(=O)(=O)c1cc(Cl)cc(Cl)c1O,50%
6,CC(=O)c1ccc(S(=O)(=O)Nc2cc(Cl)ccc2C(=O)Nc2ccc(F)c(Cl)c2)cc1,33%
7,O=C(Nc1ccc(Cl)c(Cl)c1)c1cc(F)c(F)cc1NS(=O)(=O)c1cccc([N+](=O)[O-])c1,33%

# Test system: Yersinia pseudotuberculosis
# Experiment: Effect on T3S in Yersinia pseudotuberculosis 3 pIB29 assessed as inhibition of light emission at 50 uM by luciferase reporter gene assay
# Outline: as §2
row,Structure (SMILES),inhibition
1,O=C(Nc1ccc(Cl)c(Cl)c1)c1cc(F)c(F)cc1NS(=O)(=O)c1cccc2nsnc12,66%
2,CN(C)c1ccc(NC(=O)c2cc(Cl)ccc2NS(=O)(=O)c2ccccc2)cc1,2%
3,CN(C)c1ccc(NC(=O)c2cc(Cl)ccc2NS(=O)(=O)c2cccc([N+](=O)[O-])c2)cc1,8%
4,O=C(Nc1ccc(Cl)cc1)c1ccccc1NS(=O)(=O)c1cccc2nsnc12,12%
5,O=C(Nc1ccc(F)c(F)c1)c1ccc(Cl)cc1NS(=O)(=O)c1cc(Cl)cc(Cl)c1O,86%
6,CC(=O)c1ccc(S(=O)(=O)Nc2cc(Cl)ccc2C(=O)Nc2ccc(F)c(Cl)c2)cc1,70%
7,O=C(Nc1ccc(Cl)c(Cl)c1)c1cc(F)c(F)cc1NS(=O)(=O)c1cccc([N+](=O)[O-])c1,79%

# Target: Tyrosine-protein phosphatase YopH (Yersinia pseudotuberculosis serotype I (strain IP32953)) (UniProt P08538)
# Experiment: Inhibition of Yersinia pseudotuberculosis YP3-pIB102 YopH at 20 uM
# Outline: as §1
row,Structure (SMILES),inhibition
1,O=C(Nc1ccc(Cl)c(Cl)c1)c1cc(F)c(F)cc1NS(=O)(=O)c1cccc([N+](=O)[O-])c1,67%

# Test system: Yersinia pseudotuberculosis
# Experiment: Effect on T3S in Yersinia pseudotuberculosis 3 pIB29 assessed as inhibition of light emission at 10 uM by luciferase reporter gene assay
# Outline: as §2
row,Structure (SMILES),inhibition
1,O=C(Nc1ccc(Cl)c(Cl)c1)c1cc(F)c(F)cc1NS(=O)(=O)c1cccc2nsnc12,9%
2,CN(C)c1ccc(NC(=O)c2cc(Cl)ccc2NS(=O)(=O)c2ccccc2)cc1,0%
3,CN(C)c1ccc(NC(=O)c2cc(Cl)ccc2NS(=O)(=O)c2cccc([N+](=O)[O-])c2)cc1,3%
4,O=C(Nc1ccc(Cl)cc1)c1ccccc1NS(=O)(=O)c1cccc2nsnc12,-1%
5,O=C(Nc1ccc(F)c(F)c1)c1ccc(Cl)cc1NS(=O)(=O)c1cc(Cl)cc(Cl)c1O,15%
6,CC(=O)c1ccc(S(=O)(=O)Nc2cc(Cl)ccc2C(=O)Nc2ccc(F)c(Cl)c2)cc1,11%
7,O=C(Nc1ccc(Cl)c(Cl)c1)c1cc(F)c(F)cc1NS(=O)(=O)c1cccc([N+](=O)[O-])c1,9%
